Data on one compound can be found in ChEMBL document CHEMBL3867438, “Cytotoxic Tirucallane and Apotirucallane Triterpenoids from the Stems of Picrasma quassioides” (J Nat Prod, 2016).

Activity calls are given as the source filed them. The rule behind the calls is not given here.

The nature of experiment [1]: Cytotoxicity against human MKN28 cells assessed as inhibition of cell proliferation after 48 hrs by MTT assay. Format: functional, cell-based. To be noted: MKN-28, 48 h. Put shortly: (§1)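 Cells grown in DMEM with 10% FBS, 100 U/mL penicillin, 100 μg/mL streptomycin, 37 °C, 5% CO2. Seeded 5 × 10^3 cells/well, 12 h, then exposed to compounds for 48 h. MTT (5 mg/mL stock) added for 4 h at 37 °C, formazan dissolved in DMSO, absorbance read at 570 nm. IC50 relative to untreated control. Triplicate, repeated twice; cis-platinum as positive control.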
(Formazan colour is commonly taken as a measure of viable cells.)

The nature of experiment [2]: Cytotoxicity against human A549 cells assessed as inhibition of cell proliferation after 48 hrs by MTT assay. Format: functional, cell-based. To be noted: A549, 48 h. Put shortly: as §1
Experiment [3] in a line: Cytotoxicity against human MCF7 cells assessed as inhibition of cell proliferation after 48 hrs by MTT assay. The class given is functional, cell-based. The note with it: MCF7, 48 h. Put shortly: as §1
For experiment [4], the system named is MKN-28. Put plainly: Induction of apoptosis in human MKN28 cells assessed as viable cells at 2 uM after 48 hrs by annexin V-FITC/PI staining based flow cytometry (reference value: 100%). Format: functional. The note with it: MKN-28, 48 h, read-out: Activity. In outline:
(§2)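 MKN-28 cells (3 × 10^5/well) treated at 2, 6 and 8 μM for 48 h. Stained with annexin V-FITC and PI using a kit per the maker's protocol, then analysed by flow cytometry. Apoptotic populations quantified, early and late apoptosis counted separately. Data given as mean with SD; one-way ANOVA with Tukey's post hoc test.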

In experiment [5] the test system is MKN-28. Put plainly: Induction of apoptosis in human MKN28 cells assessed as early apoptotic cells at 2 uM after 48 hrs by annexin V-FITC/PI staining based flow cytometry (reference value: 0.043%). Format: functional. In outline:
as §2

Experiment [6] relates to MKN-28. Briefly: Induction of apoptosis in human MKN28 cells assessed as late apoptotic cells at 2 uM after 48 hrs by annexin V-FITC/PI staining based flow cytometry (reference value: 0%). Format: functional. Put shortly: as §2
In experiment [7] the test system is MKN-28. Put plainly: Induction of apoptosis in human MKN28 cells assessed as necrotic cells at 2 uM after 48 hrs by annexin V-FITC/PI staining based flow cytometry (reference value: 0%). The class given is functional. Put shortly: as §2
For orientation: In flow cytometry, cells or beads pass a laser one at a time.

Experiment [8] relates to MKN-28. Put plainly: Induction of apoptosis in human MKN28 cells assessed as viable cells at 6 uM after 48 hrs by annexin V-FITC/PI staining based flow cytometry (reference value: 100%). The class given is functional. To be noted: MKN-28, 48 h, read-out: Activity. Put shortly:
as §2

Experiment [9] has as its system MKN-28. Put plainly: Induction of apoptosis in human MKN28 cells assessed as early apoptotic cells at 6 uM after 48 hrs by annexin V-FITC/PI staining based flow cytometry (reference value: 0.043%). The class given is functional. Put shortly: as §2
The subject of experiment [10] is MKN-28. Put plainly: Induction of apoptosis in human MKN28 cells assessed as late apoptotic cells at 6 uM after 48 hrs by annexin V-FITC/PI staining based flow cytometry (reference value: 0%). Format: functional. In outline: as §2
Experiment [11] concerns MKN-28. Briefly: Induction of apoptosis in human MKN28 cells assessed as necrotic cells at 6 uM after 48 hrs by annexin V-FITC/PI staining based flow cytometry (reference value: 0%). The class given is functional. In outline:
as §2

Experiment [12] deals with MKN-28. Briefly: Induction of apoptosis in human MKN28 cells assessed as viable cells at 8 uM after 48 hrs by annexin V-FITC/PI staining based flow cytometry (reference value: 100%). The class given is functional. The note with it: MKN-28, 48 h, read-out: Activity. In outline:
as §2

Experiment [13] concerns MKN-28. Put plainly: Induction of apoptosis in human MKN28 cells assessed as early apoptotic cells at 8 uM after 48 hrs by annexin V-FITC/PI staining based flow cytometry (reference value: 0.043%). Format: functional. In outline: as §2
For experiment [14], the system named is MKN-28. Briefly: Induction of apoptosis in human MKN28 cells assessed as late apoptotic cells at 8 uM after 48 hrs by annexin V-FITC/PI staining based flow cytometry (reference value: 0%). The class given is functional. Put shortly:
as §2

The subject of experiment [15] is MKN-28. Briefly: Induction of apoptosis in human MKN28 cells assessed as necrotic cells at 8 uM after 48 hrs by annexin V-FITC/PI staining based flow cytometry (reference value: 0%). Format: functional. In outline: as §2
Experiment [16] concerns MKN-28. Put plainly: Induction of apoptosis in human MKN28 cells assessed as increase in early apoptotic cells after 48 hrs by annexin V-FITC/PI staining based flow cytometry. The class given is functional, cell-based. Put shortly:
as §2

Experiment [17] relates to MKN-28. Put plainly: Induction of apoptosis in human MKN28 cells assessed as increase in late apoptotic cells after 48 hrs by annexin V-FITC/PI staining based flow cytometry. Format: functional, cell-based. Put shortly:
as §2

For experiment [18], the system named is MKN-28. Put plainly: Induction of mitochondrial apoptosis in human MKN28 cells assessed as caspase 3 activation at 2 to 8 uM after 48 hrs by Western blot analysis. The class given is functional, cell-based. In outline:
(§3)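 MKN-28 cells (1 × 10^6/dish) cultured with compound at 2, 6 and 8 μM for 48 h. Cells lysed for 30 min on ice in RIPA buffer with DTT, PMSF and phosphatase inhibitor, then spun at 14000g, 4 °C, 15 min. Protein measured by BCA. Blots probed for Bcl-2, Bax, Bad, cleaved and pro-caspase-3 and -9, with β-actin as loading control.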
For orientation: Immunoblotting shows a protein as a band on a membrane.

Experiment [19] concerns MKN-28. Put plainly: Induction of mitochondrial apoptosis in human MKN28 cells assessed as caspase 9 activation at 2 to 8 uM after 48 hrs by Western blot analysis. Format: functional, cell-based. Put shortly: as §3
The test system of experiment [20] is MKN-28. Put plainly: Induction of mitochondrial apoptosis in human MKN28 cells assessed as increase in bax expression level at 2 to 8 uM after 48 hrs by Western blot analysis. The class given is functional, cell-based. Put shortly:
as §3

The test system of experiment [21] is MKN-28. Briefly: Induction of mitochondrial apoptosis in human MKN28 cells assessed as increase in bad expression level at 2 to 8 uM after 48 hrs by Western blot analysis. Format: functional, cell-based. In outline: as §3
Experiment [22] has as its system MKN-28. Briefly: Induction of mitochondrial apoptosis in human MKN28 cells assessed as decrease in bcl-2 expression level at 2 to 8 uM after 48 hrs by Western blot analysis. The class given is functional, cell-based. Put shortly:
as §3

Take `CCO[C@@H]1O[C@@H](C=C(C)C)C[C@H]1[C@@H]1CC=C2[C@]3(C)[C@H](O)C[C@H]4C(C)(C)[C@H](O)CC[C@]4(C)[C@H]3CC[C@]21C`: the IC50 (in general, the midpoint of a concentration-inhibition curve) in experiment [1] amounted to 2.5 µM; in [2], 5.6 µM; in experiment [3], 9.1 µM. Moreover, in the experiment with MKN-28 [4], the viability at 2 µM stood at 93.2%. Also, the Activity in the experiment with MKN-28 [5] is 3.21%; in the experiment with MKN-28 [6] it was 2.69%; in the experiment on MKN-28 [7], 0.869%; in the experiment with MKN-28 [9] it was 5.76%; in the experiment on MKN-28 [10], 12.6%; with MKN-28 [11], 2.51%. The Activity with MKN-28 [13] is 12.4%; with MKN-28 [14], 21%; in the experiment on MKN-28 [15], 0.685%; in the experiment with MKN-28 [16], “Dose-dependent effect”; with MKN-28 [17], “Dose-dependent effect”. In the experiment with MKN-28 [8], the viability at 6 µM was 78.9%. In addition, in the experiment on MKN-28 [12], the viability at 8 µM was found to be 66%. Besides, the outcome with MKN-28 [18], in the experiment with MKN-28 [19], in the experiment with MKN-28 [20], with MKN-28 [21] and in the experiment on MKN-28 [22] was Active.
